Results as given in ChEMBL document CHEMBL3421610, “Antimalarial activity of 4-amidinoquinoline and 10-amidinobenzonaphthyridine derivatives” (J Med Chem, 2015).
In brackets after ≈: the same amount, converted by molar mass. Activity calls are given as the source filed them. The rule behind the calls is not given here.

Key:
[1] = Half life in human liver microsomes at 1 uM by LC/MS analysis; format: ADME
Method in brief: (§1)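 Compound at 1 µM final, diluted from […], with 0.5 mg/mL pooled human or mouse liver microsomes, NADP, MgCl2 and 0.1 M PBS pH 7.4. Reaction started with 1 U/mL G6PD and shaken at 37 °C. Aliquots quenched in cold acetonitrile at 0, 10, 20, 30 and 60 min and quantified by LC/MS. Half-life from log plot of total ion chromatogram area remaining.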

[2] = Half life in mouse liver microsomes at 1 uM by LC/MS analysis; format: ADME; method in brief: as §1
[3] = tested on: Plasmodium falciparum; assay: Antimalarial activity against chloroquine-sensitive Plasmodium falciparum D6 assessed as growth inhibition after 18 hrs by [3H]-hypoxanthine uptake assay; format: functional, organism-based
Method in brief: (§2)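 P. falciparum clones D6, W2 and TM91C235; modified semiautomated microdilution. Compounds in DMSO, diluted in RPMI 1640 with 10% human plasma, tested over (1.56-100) x 10^-9 M; final DMSO 0.25-0.5%. Inoculum 0.5% parasitemia, 1% hematocrit. 24 h incubation, then [3H]-hypoxanthine added, further 18 h. Harvested and read by scintillation counting; IC50 by nonlinear regression.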

[4] = tested on: Plasmodium falciparum; assay: Antimalarial activity against chloroquine-resistant Plasmodium falciparum W2 assessed as growth inhibition after 18 hrs by [3H]-hypoxanthine uptake assay; format: functional, organism-based; method in brief: as §2
[5] = tested on: Plasmodium falciparum; assay: Antimalarial activity against chloroquine-resistant Plasmodium falciparum C235 assessed as growth inhibition after 18 hrs by [3H]-hypoxanthine uptake assay; format: functional, organism-based; method in brief: as §2
[6] = tested on: HepG2; assay: Cytotoxicity against human HepG2 cells after 48 hrs by MTT assay; format: cell-based; settings: HepG2, 48 h
Method in brief: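 HepG2 cells in supplemented MEM, plated at 9570 cells/well in 384-well format and incubated overnight at 37 °C, 5% CO2. Twelve duplicate 1.6-fold dilutions, 57–10,000 ng/ml, incubated 48 h. MTT added for 1 h at room temperature in the dark, formazan dissolved in acidified isopropanol, absorbance read. IC50 by sigmoidal variable-slope nonlinear regression; tryptanthrin control.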

[7] = biological target: hERG (KCNH2) (Homo sapiens, UniProt Q12809); assay: Inhibition of human ERG expressed in CHL cells assessed as tail current at 10 uM after 7 mins by patch clamp assay relative to control; format: cell-based; settings: CHL cells expressing human ERG
hERG (KCNH2), sequence (Q12809 whole entry): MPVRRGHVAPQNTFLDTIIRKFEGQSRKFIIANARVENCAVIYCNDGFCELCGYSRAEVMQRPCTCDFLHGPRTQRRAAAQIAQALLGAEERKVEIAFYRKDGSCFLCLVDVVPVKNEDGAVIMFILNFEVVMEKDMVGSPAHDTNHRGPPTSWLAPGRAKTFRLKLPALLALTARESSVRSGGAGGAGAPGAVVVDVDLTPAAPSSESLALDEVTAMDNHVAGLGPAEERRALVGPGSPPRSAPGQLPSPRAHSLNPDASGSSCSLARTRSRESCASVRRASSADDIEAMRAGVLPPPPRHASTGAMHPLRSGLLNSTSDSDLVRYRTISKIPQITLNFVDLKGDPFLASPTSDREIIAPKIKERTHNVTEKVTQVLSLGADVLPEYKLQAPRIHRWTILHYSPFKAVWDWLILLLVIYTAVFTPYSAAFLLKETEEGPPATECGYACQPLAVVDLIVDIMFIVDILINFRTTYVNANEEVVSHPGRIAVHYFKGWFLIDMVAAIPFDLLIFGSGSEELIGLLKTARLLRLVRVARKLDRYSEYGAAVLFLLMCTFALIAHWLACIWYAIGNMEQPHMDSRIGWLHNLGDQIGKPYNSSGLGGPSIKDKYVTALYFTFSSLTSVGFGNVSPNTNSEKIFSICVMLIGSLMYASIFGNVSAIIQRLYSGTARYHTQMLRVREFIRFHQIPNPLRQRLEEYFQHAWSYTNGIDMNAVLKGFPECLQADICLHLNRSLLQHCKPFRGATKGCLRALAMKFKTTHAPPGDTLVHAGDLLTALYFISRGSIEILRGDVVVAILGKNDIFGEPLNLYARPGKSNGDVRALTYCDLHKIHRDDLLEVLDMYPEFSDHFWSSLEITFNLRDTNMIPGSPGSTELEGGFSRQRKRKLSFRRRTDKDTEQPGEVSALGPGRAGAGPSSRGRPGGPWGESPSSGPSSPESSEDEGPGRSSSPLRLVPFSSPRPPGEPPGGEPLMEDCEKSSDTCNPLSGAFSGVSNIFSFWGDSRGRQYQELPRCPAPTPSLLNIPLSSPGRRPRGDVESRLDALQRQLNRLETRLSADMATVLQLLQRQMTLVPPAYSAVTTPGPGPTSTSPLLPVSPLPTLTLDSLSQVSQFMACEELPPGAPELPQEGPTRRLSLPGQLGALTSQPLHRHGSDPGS

[8] = tested on: Plasmodium berghei; assay: Antimalarial activity against erythrocytic stage of chloroquine resistant Plasmodium berghei ANKA infected in mouse assessed as cure rate at 120 mg/kg, po qd administered on day 3, 4 and 5 post infection measured 3 times per week for 30 days, starting from day 3 by Thompson test; format: functional, organism-based; design: dose 120 mg/kg
Method in brief: (§3)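 Male mice of 16-20 g inoculated intraperitoneally with 5 x 10^6 erythrocytes infected with CQ-resistant P. berghei ANKA. Drug given orally as a suspension once daily on days 3, 4 and 5 post-infection, five mice per dose. Blood films from day 3, three times weekly for 30 days. Cure means parasite-negative on day 30 or surviving 30 days. Mice losing >20% body weight sacrificed.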

[9] = tested on: Mus musculus; assay: Toxicity in mouse infected with erythrocytic stage of chloroquine resistant Plasmodium berghei ANKA up to 160 mg/kg, po qd administered on day 3, 4 and 5 post infection measured over 30 days; format: organism-based, Erythrocyte; design: dose 160 mg/kg, route oral; settings: in vivo, 720 h
Method in brief: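 Male mice of 16-20 g infected intraperitoneally with CQ-resistant P. berghei ANKA (5 x 10^6 infected erythrocytes). Oral dosing once daily on days 3-5, five mice per group. Animals followed for 30 days by blood films; mice losing >20% body weight sacrificed.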

[10] = tested on: Plasmodium berghei; assay: Antimalarial activity against erythrocytic stage of chloroquine resistant Plasmodium berghei ANKA infected in mouse assessed as cure rate at 160 mg/kg, po qd administered on day 3, 4 and 5 post infection measured 3 times per week for 30 days, starting from day 3 by Thompson test; format: functional, organism-based; design: dose 160 mg/kg; method in brief: as §3

SMILES | half-life at 1 µM [1] [min] | half-life at 1 µM [2] [min] | IC50 [3] [nM] | IC50 [4] [nM] | IC50 [5] [nM] | IC50 [6] [µg/mL] | inhibition at 7 min, 10 µM [7] [%] | Activity [8] | Activity [9] | Activity [10]
CCN(CC)CCCN(CCCN(CC)CC)/C(=N\c1c2ccc(Cl)cc2nc2ccc(OC)nc12)C(C)C | > 60 | > 60 | 1.1 | 6.1 | 3.2 | 0.668 (≈ 1.2 µM) | 32.5 | – | – | –
Clc1ccc2c(/N=C(\NCCCN3CCCCC3)c3ccccc3)ccnc2c1 | 12 | 18 | 5.2 | 15.7 | 5.7 | 5.12 (≈ 12.6 µM) | 93 | – | – | –
C/C(=N/c1ccnc2cc(Cl)ccc12)NCCC1CCN(c2ccncc2)CC1 | > 60 | > 60 | 36.4 | 193 | 64 | 6.73 (≈ 16.5 µM) | – | – | – | –
COc1ccc2nc3cc(Cl)ccc3c(N/C(C)=N/CCCN3CCCCC3)c2n1 | 14 | 15 | 8 | 24.9 | 13.1 | 2.81 (≈ 6.59 µM) | 94.5 | Active | Non-toxic | –
COc1ccc2nc3cc(Cl)ccc3c(N/C(C)=N/CCCN(C)C)c2n1 | > 60 | 42 | 26 | 100 | 51.3 | 18.1 (≈ 46.8 µM) | 91.5 | Active | Non-toxic | –
O=C1c2ccccc2-n2c1nc1ccccc1c2=O [TRYPTANTHRIN] | – | – | – | – | – | 0.305 (≈ 1.23 µM) | – | – | – | –
CCN(CC)CCC/N=C(\c1cccnc1)N(CCCN(CC)CC)c1ccnc2cc(Cl)ccc12 | > 60 | > 60 | 34.8 | 383 | 290 | 2.94 (≈ 5.78 µM) | – | – | – | –
CCCCN(CCCC)CCC(O)c1cc2c(Cl)cc(Cl)cc2c2cc(C(F)(F)F)ccc12 (stereo not drawn) [HALOFANTRINE] | – | – | – | – | – | – | 100 | – | – | –
CCN(CC)CCC/N=C(\c1ccccc1)N(CCCN(CC)CC)c1ccnc2cc(Cl)ccc12 | > 60 | > 60 | 6.1 | 76.8 | 33.7 | 4.09 (≈ 8.05 µM) | 21.9 | – | – | –
CCN(CC)CCCN/C(C)=N\c1ccnc2cc(Cl)ccc12 | > 60 | > 60 | 138 | 226 | 133 | > 10 | – | – | – | –
CCN(CC)CCC/N=C(/Nc1c2ccc(Cl)cc2nc2ccc(OC)nc12)c1ccccc1 | 16 | 26 | 1.7 | 5.6 | 2.8 | 3.7 (≈ 7.77 µM) | – | – | – | –
COc1ccc2nc3cc(Cl)ccc3c(N(CCCN(C)C)/C(C)=N/CCCN(C)C)c2n1 | > 60 | > 60 | 11.7 | 80.8 | 51 | 1.7 (≈ 3.6 µM) | 18.3 | – | – | –
CCN(CC)CCCC(C)Nc1ccnc2cc(Cl)ccc12 (stereo not drawn) [CHLOROQUINE] | > 60 | > 60 | – | – | – | 12 (≈ 37.6 µM) | 71 | – | – | Active
C/C(=N/c1ccnc2cc(Cl)ccc12)NC1CCN(C)CC1 | > 60 | > 60 | 76 | 275 | 89 | > 30.3 | – | – | – | –
COc1ccc2nc3cc(Cl)ccc3c(N/C(=N/CCCN3CCCCC3)C(C)C)c2n1 | 9 | 8 | 1.1 | 3.96 | 1.94 | 2.01 (≈ 4.42 µM) | 69.6 | – | – | –
OC(c1cc(C(F)(F)F)nc2c(C(F)(F)F)cccc12)C1CCCCN1 (stereo not drawn) [MEFLOQUINE] | – | – | – | – | – | – | 95 | – | – | –

SMILES | half-life at 1 µM [1] [min] | half-life at 1 µM [2] [min] | IC50 [3] [nM] | IC50 [4] [nM] | IC50 [5] [nM] | IC50 [6] [µg/mL] | inhibition at 7 min, 10 µM [7] [%] | Activity [8] | Activity [9] | Activity [10]
CCN(CC)CCCCCN/C(C)=N\c1ccnc2cc(Cl)ccc12 | 56 | > 60 | 125 | 455 | 175 | 12.5 (≈ 34.5 µM) | – | – | – | –
CCN(CC)CCN/C(C)=N\c1ccnc2cc(Cl)ccc12 | 26 | 18 | 189 | 296 | 182 | 1.32 (≈ 4.15 µM) | – | – | – | –
CCN(CC)CCN/C(=N\c1ccnc2cc(Cl)ccc12)C(C)C | > 60 | 12 | 54 | 97 | 52 | 12.7 (≈ 36.6 µM) | – | – | Toxic | Active
C/C(=N/c1ccnc2cc(Cl)ccc12)NCCCN1CCOCC1 | 25 | 22 | 327 | 295 | 578 | > 30.3 | – | – | – | –
CCN(CC)CCC/N=C(/N=c1\ccn(CCCN(CC)CC)c2cc(Cl)ccc12)c1cccnc1 | > 60 | > 60 | 2500 | 3920 | 2660 | 14.1 (≈ 27.7 µM) | – | – | – | –
CCN(CC)CCCCN/C(=N\c1ccnc2cc(Cl)ccc12)C(C)C | 55 | 42 | 61 | 254 | 125 | 5.01 (≈ 13.4 µM) | 54.6 | – | Non-toxic | Active
CN(C)CCC/N=C(\c1ccccc1)N(CCCN(C)C)c1ccnc2cc(Cl)ccc12 | > 60 | > 60 | 7.1 | 121 | 45.4 | 5.77 (≈ 12.8 µM) | 16.4 | – | – | –
CC(C)/C(=N/c1ccnc2cc(Cl)ccc12)NC1CCN(Cc2ccccc2)CC1 | 25 | 30 | 15 | 58.7 | 30.9 | 5.15 (≈ 12.2 µM) | 51.8 | – | – | –
CCN(CC)CCC/N=C(/Nc1c2ccc(Cl)cc2nc2ccc(OC)nc12)c1cccnc1 | 32 | 29 | 7.2 | 20.6 | 8.2 | 8.6 (≈ 18 µM) | 63 | – | – | –
COc1ccc2nc3cc(Cl)ccc3c(N/C(=N/CCCN(C)C)C(C)C)c2n1 | 33 | 46 | 2.2 | 9.7 | 4.3 | 3.56 (≈ 8.6 µM) | 72.1 | – | – | –
Clc1ccc2c(N(CCCN3CCCCC3)/C(=N/CCCN3CCCCC3)c3ccccc3)ccnc2c1 | 31 | > 60 | 1.9 | 16 | 6.95 | 2.45 (≈ 4.6 µM) | 21.7 | – | – | –
CCN(CC)CCC/N=C(/Nc1c2ccc(Cl)cc2nc2ccc(OC)nc12)C(C)C | 20 | 22 | 2 | 8.8 | 3.8 | 2.06 (≈ 4.67 µM) | 86.5 | – | – | –
CCN(CC)CCCN/C(=N\c1ccnc2cc(Cl)ccc12)c1cccnc1 | 36 | > 60 | 38.9 | 203 | 79.5 | 7.87 (≈ 19.9 µM) | 101 | – | – | –
C/C(=N/c1ccnc2cc(Cl)ccc12)NCCc1ccncc1 | 47 | 13 | 920 | 617 | 719 | 11.3 (≈ 34.7 µM) | – | – | – | –
CC(C)/C(=N/c1ccnc2cc(Cl)ccc12)NCCCN1CCCCC1 | 29 | 43 | 34 | 91 | 56 | > 24.2 | 74.5 | – | Non-toxic | Active
CCN(CC)CCCN(CCCN(CC)CC)/C(C)=N\c1ccnc2cc(Cl)ccc12 | > 60 | > 60 | 15 | 121 | 33.9 | 3 (≈ 6.73 µM) | 16.2 | – | – | –
